Measurements published in ChEMBL document CHEMBL2331132, “Synthesis, evaluation and absolute configuration assignment of novel dihydropyrimidin-2-ones as picomolar sodium iodide symporter inhibitors” (Eur J Med Chem, 2013).

System: FRTL-5
Test: Cytotoxicity against rat FRTL5 cells at 1 uM after 24 hrs by MTT assay
Assay type: cell-based
Settings: frtl-5, 24 h
In short: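 Rat FRTL5 thyroid cells at about 50% confluence, given a single compound concentration for 24 h. MTT added (1.2 mg/mL), then 3 h at 37 °C and absorbance read at 570 nm to score viability. Ouabain run as assay control at eight concentrations.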

Row | SMILES | Activity
1 | COc1ccc(COC(=O)C2=C(C)N(C)C(=O)N(C)C2c2ccco2)cc1OC (configuration not stated) | Non-toxic
2 | CC1=C(C(=O)OCc2ccc3c(c2)OCO3)C(c2ccco2)NC(=O)N1 (configuration not stated) | Non-toxic
3 | CC1=C(C(=O)OCc2ccc3c(c2)OCO3)C(c2ccco2)NC(=O)N1C (configuration not stated) | Non-toxic
4 | CC1=C(C(=O)OCc2ccc3c(c2)OCO3)C(c2ccco2)N(C)C(=O)N1C (configuration not stated) | Non-toxic
5 | COc1ccc(COC(=O)C2=C(C)NC(=O)NC2c2ccco2)cc1 (configuration not stated) | Non-toxic
6 | COc1ccc(COC(=O)C2=C(C)N(C)C(=O)NC2c2ccco2)cc1 (configuration not stated) | Non-toxic
7 | COc1ccc(COC(=O)C2=C(C)N(C)C(=O)N(C)C2c2ccco2)cc1 (configuration not stated) | Non-toxic
8 | COc1cccc(COC(=O)C2=C(C)NC(=O)NC2c2ccco2)c1 (configuration not stated) | Non-toxic
9 | COc1cccc(COC(=O)C2=C(C)N(C)C(=O)NC2c2ccco2)c1 (configuration not stated) | Non-toxic
10 | COc1cccc(COC(=O)C2=C(C)N(C)C(=O)N(C)C2c2ccco2)c1 (configuration not stated) | Non-toxic
11 | COc1ccc(COC(=O)C2=C(C)NC(=O)NC2c2ccco2)cc1OC (configuration not stated) | Non-toxic
12 | COc1ccc(COC(=O)C2=C(C)N(C)C(=O)NC2c2ccco2)cc1OC (configuration not stated) | Non-toxic

Biological target: T1, Sodium/iodide cotransporter (Rattus norvegicus, UniProt Q63008)
T1 sequence (Q63008 whole entry): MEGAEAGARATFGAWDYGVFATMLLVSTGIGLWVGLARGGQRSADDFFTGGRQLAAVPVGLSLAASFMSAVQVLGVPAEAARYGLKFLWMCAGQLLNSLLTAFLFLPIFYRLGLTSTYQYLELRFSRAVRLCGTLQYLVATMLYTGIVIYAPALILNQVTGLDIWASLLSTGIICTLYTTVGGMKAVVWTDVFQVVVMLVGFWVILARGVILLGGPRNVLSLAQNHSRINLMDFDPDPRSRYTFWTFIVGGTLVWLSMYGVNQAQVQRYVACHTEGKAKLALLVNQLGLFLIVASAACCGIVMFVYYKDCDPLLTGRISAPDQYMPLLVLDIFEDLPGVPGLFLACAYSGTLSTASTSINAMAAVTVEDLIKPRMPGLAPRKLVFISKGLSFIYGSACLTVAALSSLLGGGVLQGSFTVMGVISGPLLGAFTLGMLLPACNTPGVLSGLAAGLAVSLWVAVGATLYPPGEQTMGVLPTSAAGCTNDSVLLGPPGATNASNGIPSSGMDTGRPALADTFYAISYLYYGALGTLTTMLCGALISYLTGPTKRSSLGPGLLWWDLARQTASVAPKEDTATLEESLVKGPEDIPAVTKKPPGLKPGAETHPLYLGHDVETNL
Test: inhibition of sodium iodide symporter in rat FRTL5 cells after 1 hr by arsenic/cerium titration assay
Assay type: cell-based, FRTL-5
Settings: not given
In short: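 Iodide entrapment measured in FRTL5 cells after 1 h incubation at 20 ± 1 °C. Supernatant removed, then cellular iodide read at once by a modified non-radioactive As/Ce Sandell–Kolthoff reaction against iodide standards. DMSO stocks 20 mM; NaClO₄ and a reference inhibitor on every plate as controls. Racemates tested. IC₅₀ from a four-parameter Hill fit, averaged over ≥2 independent experiments.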

Row | IC50 [nM] | SMILES
13 | 89 | COc1ccc(COC(=O)C2=C(C)NC(=O)NC2c2ccccc2)cc1 (configuration not stated)
14 | 65 | COc1ccc(COC(=O)C2=C(C)N(C)C(=O)N(C)C2c2ccco2)cc1OC (configuration not stated)
15 | 70 | COc1ccc(COC(=O)C2=C(C)NC(=O)N[C@@H]2c2ccccc2)cc1
16 | 1500 | COc1ccc(COC(=O)C2=C(C)NC(=O)N[C@H]2c2ccccc2)cc1
17 | 630 | COc1ccc(COC(=O)C2=C(C)NC(=O)N[C@@H]2c2ccco2)cc1
18 | 14000 | COc1ccc(COC(=O)C2=C(C)NC(=O)N[C@H]2c2ccco2)cc1
19 | 0.7 | CC1=C(C(=O)OCc2ccc3c(c2)OCO3)[C@@H](c2ccco2)N(C)C(=O)N1C
20 | 630 | CC1=C(C(=O)OCc2ccc3c(c2)OCO3)[C@H](c2ccco2)N(C)C(=O)N1C
21 | 400 | COc1ccc(COC(=O)C2=C(C)NC(=O)NC2c2ccco2)cc1OC (configuration not stated)
22 | 1000 | COc1ccc(COC(=O)C2=C(C)N(C)C(=O)NC2c2ccco2)cc1OC (configuration not stated)
